Published values pooled from the literature.
Each line is one published result; the experiments were not run side by side.
Target: Testis-specific serine/threonine-protein kinase 3 (TSSK3, Homo sapiens, UniProt Q96PN8)
One construct used (Q96PN8 1-268): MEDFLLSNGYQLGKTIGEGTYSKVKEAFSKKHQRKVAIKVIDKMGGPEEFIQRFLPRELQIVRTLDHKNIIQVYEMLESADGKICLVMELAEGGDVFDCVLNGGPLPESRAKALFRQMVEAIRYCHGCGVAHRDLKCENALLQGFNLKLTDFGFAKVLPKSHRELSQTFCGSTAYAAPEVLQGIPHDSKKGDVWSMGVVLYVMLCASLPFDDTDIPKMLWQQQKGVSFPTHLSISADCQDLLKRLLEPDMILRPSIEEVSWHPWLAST

| SMILES | effect on | mode | technique | tested at | measurement | value |
| --- | --- | --- | --- | --- | --- | --- |
| CC1CCCN1c1nccc(-c2cnn3ncccc23)n1 (stereo not shown) | binding | – | – | 1 µM | remaining binding | 99% |
| COc1cc(Cl)c(C(=O)N[C@@H](CN[C@H]2CC[C@@H](N)CC2)Cc2ccc(C#N)cc2)cc1-c1ccc(CN[C@H](C)c2ccc(C)cc2)o1 | enzyme activity | inhibitor | – | 1 µM | remaining activity | 97% |
| CO[C@H]1CC[C@H](CNc2ccc(S(=O)(=O)NC(=O)c3ccc(N4CCN(CC5=C(c6ccc(Cl)cc6)CC(C)(C)CC5)CC4)cc3Oc3cnc4[nH]ccc4c3)cc2[N+](=O)[O-])CC1 | cell-free assay | – | competition with immobilised ligand | 1 µM | remaining binding | 70% |
| Cc1sc(C(=O)NC2COC2)cc1-n1cc(NC(=O)Nc2c(F)cccc2Cl)cn1 | enzyme activity | inhibitor | – | 10 µM | remaining activity | 100% |
| Nc1ncnc2occ(-c3ccc(NC(=O)Nc4cc(C(F)(F)F)ccc4F)cc3)c12 | cell-free assay | inhibitor | – | 20 µM | remaining signal | 39% |
| O=C(Nc1cnn(-c2csc(C(=O)NC3COC3)c2)c1)Nc1ccccc1Cl | enzyme activity | inhibitor | – | 5 µM | remaining activity | 97.7% |
| Cc1ccc(C(=O)Nc2ccc(CN3CCN(C)CC3)c(C(F)(F)F)c2)cc1C#Cc1cnc2cccnn12 | enzyme activity | inhibitor | – | 23.5 nM | remaining activity | 84% |
| CSc1cccnc1N1CCN(Cc2nc3ccccc3[nH]2)CC1 | cell-free assay | – | competition with immobilised ligand | 1 µM | remaining binding | 98% |
| CN1CC(Oc2cnc(C#N)cc2-c2ccn3nc(NC(=O)C4CC4)cc3c2)C1 | enzyme activity | inhibitor | – | 1 µM | inhibition | -3% |
| CC(C)(O)[C@H]1CC[C@H](Nc2ccc3ncc(-c4cccc(C(F)(F)F)c4)n3n2)CC1 | enzyme activity | inhibitor | – | 1 µM | remaining activity | 110% |
